Rin1 Abl inh – human Rin1-Abl interaction inhibition. P00519+Q13671. TR-FRET Rin1/Abl binding, biochemical. inhibition, % at 7.35 µM. hit rate 0.4% among 360,000. AID 588664; in the data active means inhibition above about 5%, passing the limit was not always enough
Xi reactivation – activators of X-chromosome reactivation in mouse fibroblasts; XiGFP mouse fibroblasts, % GFP-positive cells imaging, 3 d; cells co-treated with 5-aza-dC sensitizer; scaled so ellipticine positive control = 100%; activation, % at 7.58 µM; hit rate 0.055% among 360,000; AID 743238;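 active means mean normalized replicate activation at least 10% and every replicate at or above 10%; inconclusive means only one of the two criteria met; inactive means mean below 10% and not all replicates reach 10%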;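 further: 0% = median of on-plate neutral control wells and 100% = ellipticine 6 µM median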
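System: XiGFP fibroblasts, SV40-immortalized. Medium: DMEM plus 5-aza-dC sensitizer. Doses: single point. Timing: 3 d treatment, 15 min room-temperature fixation. Control set: ellipticine 6 µM.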
ABHD5-PLIN5 inh – ABHD5-PLIN5 protein interaction inhibition; inhibition, % at 4 µM; AID 602281; hit rate 0.78% among 360,000; Split G. princeps luciferase complementation, luminescence, 4 h; Q00G26+Q8WTS1;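 active means inhibition above the mean inhibition across every tested compound plus 3 SD, cut at about 22% in these data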;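 further: 0% = DMSO only wells and the 100% control is not disclosed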
NadD inh – inhibitors of Staphylococcus aureus NadD; purified NadD enzyme, colorimetric absorbance read-out; inhibition, % at 20 µM; hit rate 0.78% among 360,000; in the data active means inhibition above about 26%
Rpn11 inh – inhibitors of human proteasome Rpn11 | O00487 | human 26S proteasome, Ub4-pepOG fluorescence polarization; 20S core pre-blocked with epoxomicin | inhibition, % at 20 µM | hit rate 0.59% among 360,000 | AID 588493;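 active means inhibition at 20 µM, scaled to each plate's controls, above about 33%, limit read from the data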
NadD conf – NadD (S. aureus) inhibition, single concentration confirmation. shares compounds with NadD inh. purified S. aureus NadD, colorimetric enzyme assay. hit rate 13% among 2,000. inhibition, % at 20 µM; in the data active means inhibition mostly above about 42%, no sharp cut-off; inactive means mostly below about 42%
* marks the source's active call; other numbers are inactive results. Hits are enriched below; roughly 1.9% of the tested compounds scored in any of these assays.

Screening Cn1c(NC(=O)C[n+]2cc(-c3ccc(Cl)c(Cl)c3)n3c2CCC3)cc(=O)n(C)c1=O returned Rin1 Abl inh -2, Xi reactivation 0, ABHD5-PLIN5 inh 7, NadD inh -4 and Rpn11 inh -6.
Screening FC(F)(F)c1cc(-c2ccco2)nc(NCc2ccco2)n1 returned Rin1 Abl inh 2, ABHD5-PLIN5 inh 14, NadD inh 34*, Rpn11 inh 9 and NadD conf 40.
`COc1ccccc1NS(=O)(=O)c1cc(NC(=O)Nc2cccc(C)c2)ccc1N1CCCCC1` gave Rin1 Abl inh 0, Xi reactivation 0, ABHD5-PLIN5 inh -13, NadD inh 30*, Rpn11 inh 11 and NadD conf 47.
Screening CC1(C)Cc2c(C#N)c(N3CCN(C(=O)c4ccco4)CC3)nc(-c3ccco3)c2CS1 returned Rin1 Abl inh -1, ABHD5-PLIN5 inh 4, NadD inh 2 and Rpn11 inh -6.
For CNC(=O)C[C@@H]1CC[C@H]2[C@H](COc3ccc(NC(=O)c4ccc(F)c(F)c4)cc3C(=O)N2C)O1 the results were Xi reactivation 0.
`C#CCOCCOCCOCCNc1nc(N2CCOCC2)nc(N2CCN(C(=O)CCCCCCCCCCNC(=O)[C@@H]([C@H](C)O)n3cc(C)nn3)CC2)n1` gave Rin1 Abl inh 0, Xi reactivation 0, ABHD5-PLIN5 inh -5, NadD inh -6 and Rpn11 inh -15.
Cc1c([N+](=O)[O-])cc(S(=O)(=O)Nc2ccc(-c3ccc(N4CCCC4)nn3)cc2)cc1[N+](=O)[O-] was read as Rin1 Abl inh 0, Xi reactivation 0, ABHD5-PLIN5 inh 4, NadD inh 57*, Rpn11 inh 2 and NadD conf 20.
COc1cc2c(cc1[N+](=O)[O-])-c1ccc([N+](=O)[O-])cc1C2=NNC(N)=S was read as Rin1 Abl inh -6, ABHD5-PLIN5 inh -1, NadD inh 48*, Rpn11 inh -9 and NadD conf 33.
Screening CCCC(=O)N1CC2(C1)CN(C(=O)C1CC1)[C@H](CO)c1[nH]c3cc(OC)ccc3c12 returned Xi reactivation 0.
Screening CC1=CC(C)(C)n2c(O)c(C3=NC(=S)NC3=O)c3cc(OC(=O)c4cccc5ccccc45)cc1c32 returned Rin1 Abl inh -3, ABHD5-PLIN5 inh 0, NadD inh 55*, Rpn11 inh -2 and NadD conf 6.
For COc1cccc(Cn2cnc3c(NS(=O)(=O)c4ccc(Cl)cc4Cl)c(C)c(C)cc32)c1 the results were Rin1 Abl inh 1, ABHD5-PLIN5 inh -3, NadD inh 26 and Rpn11 inh 11.
Screening Cc1ccc(C(=O)OCC(=O)Nc2sccc2C(N)=O)cc1NC(=O)c1ccco1 returned Rin1 Abl inh -3, ABHD5-PLIN5 inh -5, NadD inh 8 and Rpn11 inh 8.
Screening COc1ccc(NC(=O)N(C)C[C@@H]2Oc3c(NC(=O)Nc4ccc(C(F)(F)F)cc4)cccc3C(=O)N([C@H](C)CO)C[C@@H]2C)cc1 returned Xi reactivation 0.
Screening CC[C@]12c3[nH]c4ccccc4c3CCN1C(=O)C(CC(=O)NCCCN(C)C)C[C@@H]2C(=O)N1CCN(C(=O)c2ccco2)CC1 (stereo partly specified) returned Rin1 Abl inh -2, Xi reactivation 2, ABHD5-PLIN5 inh -5, NadD inh -1 and Rpn11 inh -1.
CSc1nc(SCCO)c2sc3nc(-c4ccco4)c4c(c3c2n1)CC(C)(C)OC4 was read as Rin1 Abl inh -8, ABHD5-PLIN5 inh 16, NadD inh 60* and NadD conf 21.
`Cc1cc(C)nc(NC(=NCCc2c[nH]c3ccccc23)NC(=O)Nc2cccc([N+](=O)[O-])c2)n1` gave Rin1 Abl inh -3, Xi reactivation 0, ABHD5-PLIN5 inh 4, NadD inh 49*, Rpn11 inh 0 and NadD conf 8.
For C=C(C)Cn1c(SCC)nc2ccccc2c1=O the results were Rin1 Abl inh 0, ABHD5-PLIN5 inh 5, NadD inh 4 and Rpn11 inh 4.
Cc1ccc(C(=O)CC(SCC(=O)O)c2ccc([N+](=O)[O-])cc2)cc1 (stereo unspecified) was read as Rin1 Abl inh -3, Xi reactivation 0, ABHD5-PLIN5 inh 11, NadD inh 1 and Rpn11 inh 3.
Screening COc1ccccc1/C=C/C=c1\sc2nc(=O)c(Cc3ccccc3)nn2c1=O returned Rin1 Abl inh -1, Xi reactivation 0, ABHD5-PLIN5 inh -9, NadD inh 37*, Rpn11 inh 13 and NadD conf 19.
For Cc1cccc(-n2nc3c(c2NC(=O)c2ccc(S(=O)(=O)N4CCOCC4)cc2)CSC3)c1C the results were Rin1 Abl inh 0, ABHD5-PLIN5 inh 4, NadD inh 7 and Rpn11 inh 7.
For CC[C@H]1C/C=C\C[C@H](c2ccc(F)cc2)NC(=O)CCC(=O)N1 the results were Xi reactivation 1.
`O=C(O)CCCCCCCC(=O)O` gave Rin1 Abl inh -2, Xi reactivation 0, ABHD5-PLIN5 inh 0, NadD inh -2 and Rpn11 inh -5.
For CCC(=O)N1CCC2(CC1)CN(Cc1nccs1)[C@@H](CO)c1c2c2ccc(OC)cc2n1C the results were Xi reactivation 0.
Screening O=C(Nc1ccc(-c2csc(Nc3ccccc3)n2)cc1)c1cc([N+](=O)[O-])cc(C(F)(F)F)c1 returned Rin1 Abl inh 1, Xi reactivation 0, ABHD5-PLIN5 inh 4, NadD inh 32*, Rpn11 inh -9 and NadD conf 12.
O=C(CNc1cccc2ccccc12)N/N=C/c1ccc(OC(=O)/C=C/c2ccco2)cc1 was read as Rin1 Abl inh -4, Xi reactivation 0, ABHD5-PLIN5 inh -5, NadD inh 40*, Rpn11 inh 0 and NadD conf 13.
Screening Cc1ccnc(NS(=O)(=O)c2ccc(NC(=O)c3cc(-c4ccccc4)nc4ccccc34)cc2)n1 returned Rin1 Abl inh 1, Xi reactivation 0, ABHD5-PLIN5 inh -4, NadD inh 14 and Rpn11 inh 22.
For CCCCOc1ccc(-c2c(C#N)c(N)[nH]c(=S)c2C#N)cc1 the results were Rin1 Abl inh 0, Xi reactivation 0, ABHD5-PLIN5 inh 1, NadD inh 31*, Rpn11 inh 7 and NadD conf 29.
